Screening data as filed in PubChem BioAssay.
STAT3 act: activators of IL-6 induced STAT3 signaling; activation (% of control), % at 5.6 µM; AID 871; 190,000 compounds, 0.91% hits; U3A cells, IL-6 STAT3-luciferase reporter, luminescence; 100% = signal with IL-6 EC80 alone;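 active = activation above the screen-wide mean of compound activation plus 3 SD, cut at about 130% in these data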
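Detection: reporter luminescence signal / Assay system: STAT1-lacking human U3A cells, STAT3 luciferase reporter / Incubation: compound pre-incubation 1 h before IL-6, then 6 h stimulation at 37 °C / Control set: IL-6-only high control / Read-out: % activation relative to IL-6 control / Probe or stimulus: Interleukin-6, 33 ng/mL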
NF-kB expr up: raises NF-kB expression in human neuronal cells; fold change at 12.5 µM; 190,000 compounds, 1.6% hits; NF-kB reporter expression; hits give high values; in the data active = fold change above about 3.3
STAT1 blocker: reduces IFN-gamma driven STAT1 reporter signal; AID 920; NIH 3T3 STAT1-luciferase reporter, luminescence; 200,000 compounds, 0.35% hits; inhibition, % at 5.5 µM;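 active = inhibition above a set limit, the mean inhibition across all tested compounds plus 3 SD, cut at about 34% in these data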
STAT1 act: increases IFN-gamma driven STAT1 reporter signal | NIH 3T3 STAT1-luciferase reporter, luminescence; 100% = IFN-gamma alone, no compound | activation (% of control), % at 5.5 µM | 200,000 compounds, 2.6% hits;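 active = activation above the screen-wide mean activation plus 3 SD, cut at about 130% in these data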
APP 5'UTR act: APP 5'UTR luciferase reporter activation. SH-SY5Y APP 5'UTR luciferase reporter, luminescence; zero percent = DMSO vehicle wells. activation, % at 2 µM. 190,000 compounds, 1% hits;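 active = activation above a set limit, based on mean plus 3 SD of controls, cut at about 140% in these data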
STAT3 inh: STAT3 signaling inhibition. U3A cells, IL-6 STAT3-luciferase reporter, luminescence; host cell line lacks STAT1. inhibition, % at 5.5 µM. 190,000 compounds, 0.89% hits;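 active = inhibition above the mean inhibition across all screened compounds plus 3 SD, cut at about 44% in these data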
Each line names hits and unclear results; the compound was inactive in the other large screens. Hits are enriched below; roughly 4.9% of the tested compounds scored in any of these assays.

Cc1cc(C)n(-c2nc3c(c(=O)n(C)c(=O)n3C)n2CC(O)COc2ccccc2C)n1 (configuration not stated)	none (no result: NF-kB expr up)
CSc1ccccc1NC(=O)c1cc2ncc(Br)cn2n1	STAT1 act 142.2
Cc1csc(NC(=O)c2cc3c(s2)-c2ccccc2OC3)n1	STAT1 act 138.6
CCC(C)(C)C1CCC(=NNC(=O)c2ccoc2C)CC1 (configuration not stated)	APP 5'UTR act 144
O=C(Nc1cc2c(cc1Br)OCCCO2)c1ccccc1	STAT1 act 146
CC1=CC(C)=Nc2ccc(C)cc2N1	STAT1 act 139
Cc1c(C(=O)/C=C/c2cccs2)oc2ccc(F)cc12	STAT3 act 150.7
Cc1nc2ccc(NC(=O)CCS(=O)(=O)c3ccccc3)cc2s1	none
Cc1cc(C)c(S(=O)(=O)NC(C)C)c(C)c1-n1cnnn1	none
CN1C(=O)CSc2ccc(NC(=O)Nc3ccccn3)cc21	STAT1 act 142.4
COC(=O)c1c(NC(=O)CC2SC(N)=NC2=O)sc2c1CCC(C(C)(C)C)C2 (configuration not stated)	none
Nc1ccc(Cl)c(-c2nc3ncccc3o2)c1	none
Cc1ccc(S(=O)(=O)NNc2ccccc2)c(C)c1	none
C=CCN=Cc1c(C)[nH]n(-c2ccccc2)c1=O	NF-kB expr up 11
Cc1ccc(C)c(NC(=O)/C(C#N)=C/c2ccc(Sc3nncn3C)c([N+](=O)[O-])c2)c1	none
CCc1ccc(CN(C(=O)c2cc3ccccc3oc2=O)C2CCS(=O)(=O)C2)cc1 (configuration not stated)	NF-kB expr up 4.1, STAT1 act 129
CCCn1c(/N=C/c2ccccc2O)nc2ccccc21	none
O=C(Nc1cc(C(F)(F)F)ccc1-n1cnc2ccccc21)c1ccccc1	none
COc1ccccc1OCCNC(=O)Cc1ccc(Cl)c(Cl)c1	none
CC1CCCCC1NCC#CCOc1ccc(Cl)cc1 (configuration not stated)	none (no result: NF-kB expr up)
COc1ccc(OC)c(NC(=O)Cc2coc3cc(C)cc(C)c23)c1	none
O=C(N/N=C/c1ccccn1)c1cc(-c2ccc3ccccc3c2)n[nH]1	STAT1 act 148
O=C(NCc1ccco1)Nc1ccc(Br)cc1Cl	STAT1 act 133.1
CCN(CC)S(=O)(=O)c1cccc(C(=O)NC(Cc2c[nH]c3ccccc23)c2nnc3n2CCC3)c1 (configuration not stated)	none
Cc1ccc(C(=O)c2sc3nc4c(cc3c2N)CCC4)cc1	APP 5'UTR act 191.6
COc1ccc(Oc2nc(OC)cc(OC)n2)cc1	none
Cn1nc(C(=O)OCc2ccc(F)cc2)c2ccccc2c1=O	none
CCC(=O)Nc1ccc(NC(=O)c2ccccn2)cn1	STAT1 act 129.8
CCC(C)c1ccc(O)c(NC(=O)c2cccnc2)c1 (configuration not stated)	none
Cc1c(N=C2NC(=O)/C(=C/c3cccc([N+](=O)[O-])c3)S2)c(=O)n(-c2ccccc2)n1C	none
CCC(C)N(CC(=O)Nc1cccc(C)c1C)C(=O)CCl (configuration not stated)	STAT1 blocker 38.2, STAT3 inh 70.1
O=C(N/N=C/c1ccc(Br)s1)c1ccccn1	NF-kB expr up 3.47, STAT1 act 137.4
Cc1cc2c(C)nc(-c3ccccc3)nc2o1	STAT1 act 130
COc1cccc(-c2nc(=S)c3c(n2Cc2ccco2)CCCC3)c1	none
Cc1c(NC(=O)CN2CCCC(C)C2)ccc2nsnc12 (configuration not stated)	none
O=C(O)c1cccc(Cn2c(Cl)c(/C=N/Nc3ccccc3)sc2=O)c1	none
Cc1ccc(/C=N/c2sc3c(c2C#N)CCC3)s1	STAT1 act 150
Cc1ccc(Nc2nc(-c3sc(NC(=O)c4ccco4)nc3C)cs2)cc1	STAT3 act 135.3
COc1ccccc1-c1noc(-c2ccco2)n1	STAT1 act 131
CCOC(=O)CSc1nc(C)c(C(C)=O)cc1C(N)=O	none
CCn1cc(C(=O)N2CCc3ccccc32)c(=O)c2cc(S(=O)(=O)N3CCCC3)ccc21	STAT3 act 133
Cc1ccc2nc(-c3ccccc3)cn2c1	STAT1 blocker 84, STAT3 inh 103
C=CCOC(=O)Nc1snnc1C	none
CCCCNC(=O)c1cc(-c2ccc(F)cc2)on1	NF-kB expr up 11.5, STAT1 act 135.6
CN(C)c1ccc(NC(=O)c2ccc([N+](=O)[O-])cc2Cl)cc1	STAT1 act 145
COc1cccc(NC(=O)COc2ccccc2C(N)=O)c1	STAT1 act 134.4
C(=C\c1ccco1)/c1nc2ccccc2[nH]1	NF-kB expr up 5.05, APP 5'UTR act 135.8
Cc1ccc2cc(C=O)c(N(C)C)nc2c1	STAT3 act 134.3
COc1cccc(NC(=O)CSc2nnc(-c3ccc(C)cc3)o2)c1	APP 5'UTR act 217.3
COc1ccc(C2CC2C(C)=O)cc1 (configuration not stated)	none
O=c1c2ccccc2cnn1-c1ccc2ccccc2c1	NF-kB expr up 3.43, STAT1 act 130.8, APP 5'UTR act 167.6
O=C(Oc1ccc(F)cc1C(=O)/C=C/c1cccs1)c1cccc([N+](=O)[O-])c1	NF-kB expr up 4.48
CCN(CC)C(=S)SCC(=O)c1ccccc1	STAT1 act 130
O=C(Cc1ccccc1[N+](=O)[O-])NCc1ccc(Cl)cc1	none
CCOC(=O)c1sc(=NC(=O)CCSc2ccccc2)n(C)c1C	STAT1 act 136.1
Clc1ncccc1-c1nc2ccccc2s1	none
CCC(C)N1C(=O)S/C(=C/c2ccc(N3CCOCC3)cc2C)C1=O (configuration not stated)	STAT1 act 132
Cc1ccccc1OCC(O)Cn1nnc2ccccc21 (configuration not stated)	STAT1 act 142.2
CCc1ccc2oc(-c3cc(N)ccc3Cl)nc2c1	STAT1 act 131, APP 5'UTR act 160
Cc1ccc(C)c(SCC(=O)c2ccc[nH]2)c1	none
O=C(NC1CC1)c1ccc(-c2nc3ccccc3s2)s1	STAT1 blocker 75, STAT3 inh 106
CC(C)(C)c1ccc(OCc2ccc(C(=O)N/N=C/c3ccc([N+](=O)[O-])cc3)o2)cc1	STAT1 act 131
Cn1nc([N+](=O)[O-])nc1Sc1nnnn1-c1ccc(C(=O)O)cc1	none
Cc1ccc2c(c1)C(=O)C(=O)N2CCCOc1ccccc1C	none
CN1CCN(Cn2cc(/C=C/C(=O)c3ccccc3)c3ccccc32)CC1	NF-kB expr up 13, STAT1 act 131, APP 5'UTR act 165
COCC(=O)Nc1nc2ccc(C)cc2s1	NF-kB expr up 3.7
Cn1cc([N+](=O)[O-])c(C(=O)Nc2ccc3nc(-c4ccccc4)[nH]c3c2)n1	none
